Laboratory results reported in paper PMC9968262 (American Journal of Clinical Dermatology, 2022).
“And” between values parts separate entries of the source, which are not always exact repeats. Identical values can stand only once. Like-named read-outs stand apart in the source and are kept apart here. One block for each compound: values may come before it.

Experiments:
Phase I/IIa study [1] = assay type: in vivo, human; conditions: for skin samples with measurable (quantifiable) level: N = 27 skin samples; for Kp at 24 h / concentration at 24 h / concentration at 28 days: human, topical; for Kp at 24 h: skin (punch biopsy) / plasma; for concentration at 24 h / concentration at 28 days: skin (punch biopsy)
DERMIS-2 = assay type: in vivo, human; conditions: for Week 4 extrapolated AUC24, h*ng/mL / Week 8 extrapolated AUC24, h*ng/mL: predose concentration x 24, mean (SD)
Summary of the method: (§1)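 Patients with chronic plaque psoriasis covering 2–20% BSA were randomized 2:1 (double-blind) to 0.3% cream or vehicle. Cream was applied once daily for 8 weeks, including to new lesions. Predose (Ctrough) plasma was sampled at Baseline, Week 4 and Week 8. Parent and N-oxide were measured by validated LC-MS/MS (LLOQ 0.100 ng/mL). AUC24 = observed predose concentration × 24.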

DERMIS-1 = assay type: in vivo, human; conditions: for Week 4 extrapolated AUC24, h*ng/mL / Week 8 extrapolated AUC24, h*ng/mL: predose concentration x 24, mean (SD)
Summary of the method: as §1

Maximal usage PK study = assay type: in vivo, human; conditions: for steady state achieved by: plasma concentrations, roflumilast cream 0.3% once daily; for Tmax, h (min–max): plasma, Day 15, roflumilast cream 0.3% daily topical, mean (min–max)
Summary of the method: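 Open-label, single-arm, 2-week maximal-use study: 0.3% cream at 2 mg/cm2 once each evening to all plaques except the scalp. Subjects were adolescents 12–17 y (≥10% BSA) and adults (≥20% BSA), with IGA ≥3. Plasma was sampled predose and 1, 2, 4, 8 and 24 h post-dose on Days 1 and 15, plus 7, 14 and 21 days after the last dose. Analysis was LC-MS/MS (LLOQ 0.100 ng/mL) with noncompartmental linear trapezoidal methods.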

Phase I/IIa study [2] = assay type: in vivo, human; conditions: for plasma concentration, mean (SD): Day 28; for concentration at 24 h / concentration at 28 days: human, plasma, topical
Summary of the method: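 Cohort 2 was double-blind and vehicle-controlled: 0.15% or 0.5% cream once daily for 28 days. Patients had psoriasis for >6 months and ≤5% BSA involvement. Day 28 plasma was drawn before application and at 1, 2, 4, 6 and 24 h after the last dose. Parent and N-oxide were quantified by validated LC-MS/MS (LLOQ 0.100 ng/mL).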

[3] = tested on: phosphodiesterase 4 (PDE4); conditions: active metabolite; cited from earlier work
[4] = cited from earlier work; for peak plasma concentration (Cmax): healthy volunteers; for elimination half-life: roflumilast administered orally
[5] = oral 500 µg; cited from earlier work
[6] = at 22 °C; cited from earlier work
[7] = cited from earlier work
[8] = age 6–11 years (N = 1), predose concentration x 24
[9] = age 6–11 years (N = 1), predose plasma (Ctrough)
[10] = age 12–17 years (N = 5), predose plasma (Ctrough), mean (SD)
[11] = age ≥ 18 years (N = 244), predose plasma (Ctrough), mean (SD)
[12] = age 12–17 years (N = 3), predose plasma (Ctrough), mean (SD)
[13] = age ≥ 18 years (N = 241), predose plasma (Ctrough), mean (SD)
[14] = multiple dosing of oral roflumilast 500 µg

skin samples with measurable (quantifiable) level (Phase I/IIa study [1]): only one sample | skin samples with measurable (quantifiable) level (Phase I/IIa study [1]; listed as Roflumilast N-oxide): only one skin sample | skin concentrations lower than circulating plasma concentrations (Phase I/IIa study [1]; skin LLOQ of 0.2 ng/g, cream 0.15% and 0.5%): at least 30 fold | Week 4 extrapolated AUC24 (DERMIS-2; [8]): 576 ng·h/mL | Week 8 extrapolated AUC24 (DERMIS-2; [8]): 614 ng·h/mL | Week 4 conc. (DERMIS-2; [9]): 24.0 ng/mL | Week 8 conc. (DERMIS-2; [9]): 25.6 ng/mL | Week 4 extrapolated AUC24, h*ng/mL (DERMIS-2; age 12–17 years (N = 5)): 84.6 (58.4) h*ng/mL | Week 8 extrapolated AUC24, h*ng/mL (DERMIS-2; age 12–17 years (N = 5)): 161 (174) h*ng/mL | Week 4 conc., ng/mL (DERMIS-2; [10]): 3.53 (2.44) ng/mL | Week 8 conc., ng/mL (DERMIS-2; [10]): 6.72 (7.24) ng/mL | Week 4 extrapolated AUC24, h*ng/mL (DERMIS-2; age ≥ 18 years (N = 244)): 294 (338) h*ng/mL | Week 8 extrapolated AUC24, h*ng/mL (DERMIS-2; age ≥ 18 years (N = 244)): 249 (308) h*ng/mL | Week 4 conc., ng/mL (DERMIS-2; [11]): 12.2 (14.1) ng/mL | Week 8 conc. (DERMIS-2; [11]): 10.2 ng/mL | Week 8 extrapolated AUC24 (DERMIS-1; [8]): 103 ng·h/mL | Week 4 extrapolated AUC24, h*ng/mL (DERMIS-1; age 12–17 years (N = 3)): 202 (91.2) h*ng/mL | Week 8 extrapolated AUC24, h*ng/mL (DERMIS-1; age 12–17 years (N = 3)): 209 (132) h*ng/mL | Week 4 conc., ng/mL (DERMIS-1; [12]): 8.42 (3.80) ng/mL | Week 8 conc., ng/mL (DERMIS-1; [12]): 8.71 (5.49) ng/mL | Week 4 extrapolated AUC24, h*ng/mL (DERMIS-1; age ≥ 18 years (N = 241)): 288 (310) h*ng/mL | Week 8 extrapolated AUC24, h*ng/mL (DERMIS-1; age ≥ 18 years (N = 241)): 242 (290) h*ng/mL | Week 4 conc., ng/mL (DERMIS-1; [13]): 11.8 (12.9) ng/mL | Week 8 conc. (DERMIS-1; [13]): 9.86 ng/mL and 9.9 ng/mL | steady state achieved by (Maximal usage PK study): ≤ 15 days | Tmax, h (min–max) (Maximal usage PK study; adolescents 12–17 years): 16.5 (1.0–24.0) h | Tmax, h (min–max) (Maximal usage PK study; adults ≥18 years): 12.9 (0–24) h | roflumilast N-oxide plasma concentrations relative to roflumilast concentrations (Maximal usage PK study; repeat daily topical roflumilast cream 0.3%, steady state): eightfold | plasma concentration, mean (SD) (Phase I/IIa study [2]; roflumilast cream 0.15% (n = 21)): 5.44 [4.95] ng/mL | plasma concentration, mean (SD) (Phase I/IIa study [2]; roflumilast cream 0.5% (n = 20)): 6.52 [4.04] ng/mL
SMILES: O=C(Nc1c(Cl)c[n+]([O-])cc1Cl)c1ccc(OC(F)F)c(OCC2CC2)c1 [roflumilast N-oxide]
potency of N-oxide metabolite relative to roflumilast [3]: threefold less potent | systemic exposure of roflumilast N-oxide relative to roflumilast ([4]; intravenous administration of roflumilast): 7.4 times | peak plasma concentration (Cmax) [4, 14]: 21.7 ng/mL | systemic exposure of roflumilast N-oxide relative to roflumilast ([4]; oral administration of roflumilast): 12.4 times | elimination half-life [4]: 30 h

skin samples with measurable (quantifiable) level (Phase I/IIa study [1]): All but one sample | Kp at 24 h (Phase I/IIa study [1]; 0.15 % cream): 126 | Kp at 24 h (Phase I/IIa study [1]; 0.5 % cream): 61.8 | concentration at 24 h (Phase I/IIa study [1]; 0.15 % cream): 84 ng/mL | concentration at 28 days (Phase I/IIa study [1]; 0.15 % cream): 120 ng/g | concentration at 24 h (Phase I/IIa study [1]; 0.5 % cream): 51 ng/mL | concentration at 28 days (Phase I/IIa study [1]; 0.5 % cream): 56.1 ng/g | Week 8 extrapolated AUC24, h*ng/mL (DERMIS-1; age ≥ 18 years (N = 241)): 47.4 (58.3) h*ng/mL | Week 4 conc., ng/mL (DERMIS-1; [13]): 2.05 (2.83) ng/mL | steady state achieved by (Maximal usage PK study): ≤ 15 days | peak-to-trough ratio (plasma) (Maximal usage PK study; steady state (Day 15), topical roflumilast cream 0.3%): 1.2 | concentration at 24 h (Phase I/IIa study [2]; 0.15 % cream): 1.15 ng/mL | concentration at 28 days (Phase I/IIa study [2]; 0.15 % cream): 1.03 ng/mL | concentration at 24 h (Phase I/IIa study [2]; 0.5 % cream): 0.805 ng/mL | concentration at 28 days (Phase I/IIa study [2]; 0.5 % cream): 1.15 ng/mL
SMILES: O=C(Nc1c(Cl)cncc1Cl)c1ccc(OC(F)F)c(OCC2CC2)c1 [roflumilast]
oral bioavailability ([4]; 500 µg oral dose): approximately 79% | time to absorption / peak levels after oral dose ([4]; 500 µg oral dose): about 1.25 h | time to absorption / peak levels after oral dose ([4]; 500 µg oral dose, listed as Roflumilast): 1 h | Cmax in COPD patients higher than in healthy volunteers [4, 14]: about 6% | peak plasma concentration (Cmax) [4, 14]: 6.01 ng/mL | peak-to-trough ratio ([4]; oral administration): greater than 10 | elimination half-life [4]: 17 to 30 h and 17 h | diarrhea (occurrence) [5]: 9.5% | nausea (occurrence) [5]: 4.7% | weight decreased (occurrence) [5]: 7.5% | water solubility [6]: 0.52 to 0.56 µg/mL | logP [7]: 3.53
